Data set [1] concerns the target Acyl-CoA (8-3)-desaturase (Rattus norvegicus) (UniProt Q920R3). The data set can be described thus: Inhibition of delta5 desaturase in Sprague-Dawley rat liver microsome at 10 uM. Format: microsomes.
The nature of data set [2]: Oral bioavailability in Lewis rat at 5 mg/kg. Format: ADME, organism-based. As to conditions: in vivo. The essentials: (§1)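 Lewis rats, IV 3 mg/kg and PO 10 mg/kg unless otherwise stated (some at PO 5 mg/kg, IV 1 mg/kg, or IV 1/PO 2 mg/kg). At least two rats IV, three rats PO, averaged. Plasma t1/2 (h), AUC 0–∞ (μM·h), Vss (L/kg), clearance ((L/h)/kg), Cmax (μM), Tmax (h), oral bioavailability (%).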

The nature of data set [3]: Cmax in Lewis rat at 5 mg/kg, po. Format: ADME, organism-based. More on the design: dose 5 mg/kg, route oral. To be noted: in vivo. The essentials:
as §1

A short description of data set [4]: Tmax in Lewis rat at 5 mg/kg, po. To be noted: in vivo. Format: ADME, organism-based. On the set-up: dose 5 mg/kg, route oral. The essentials:
as §1

The nature of data set [5]: Clearance in Lewis rat at 3 mg/kg, iv. Format: ADME, organism-based. More on the design: dose 3 mg/kg, route intravenous. As to conditions: in vivo. Summed up:
as §1

The nature of data set [6]: Volume of distribution at steady state in Lewis rat at 3 mg/kg, iv. Format: ADME, organism-based. More on the design: dose 3 mg/kg, route intravenous. As to conditions: in vivo, read-out: Vdss. The essentials:
as §1

The nature of data set [7]: Half life in Lewis rat at 3 mg/kg, iv. As to conditions: in vivo. Format: ADME, organism-based. On the set-up: dose 3 mg/kg, route intravenous. Summed up:
as §1

Data set [8] concerns Rattus norvegicus. The data set can be described thus: In vivo inhibition of SCD1 in Lewis rat liver microsome at 15 mg/kg, ip administered qd for 2 days. Format: functional. To be noted: 48 h, route intraperitoneal. The essentials:
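Lewis rats fed high-carbohydrate diet for one week, fasted 4 h, then dosed orally (0.1–1 mg/kg in 0.2% Tween 20/1% CMC; n = 4), killed 4 h later; ip arm 15 mg/kg once daily for two days. Liver microsomes prepared, SCD1 activity measured by tritiated water release from [9,10-3H]stearoyl-CoA. Mean ± SD of at least four rats.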

The nature of data set [9]: Apparent permeability from basolateral to apical side in human Caco2 cells. Format: ADME, cell-based. To be noted: Caco-2. The essentials:
(§2)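 Caco-2 monolayers; apparent permeability a-to-b and b-to-a reported in 10⁻⁶ cm/s.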

Data set [10] can be described thus: Metabolic stability in rat liver microsome after 30 mins by LC/MS/MS analysis. Format: ADME. To be noted: liver microsomes, read-out: Stability. The essentials: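 Compound incubated 30 min with rat liver microsomes; percent parent remaining by LC/MS/MS.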
Data set [11] is described as follows: Apparent permeability from apical to basolateral side in human Caco2 cells. To be noted: Caco-2. Format: ADME, cell-based. The essentials: as §2
Data set [12] concerns the target Acyl-CoA 6-desaturase (Rattus norvegicus) (UniProt Q9Z122). Nature of the data set: Inhibition of delta6 desaturase in Sprague-Dawley rat liver microsome using cis,cis-9,12-octadecadienoic acid substrate at 10 uM.
Data set [13] addresses T1, Acyl-CoA desaturase 1 (Mus musculus, UniProt P13516).
T1 sequence (P13516 whole entry): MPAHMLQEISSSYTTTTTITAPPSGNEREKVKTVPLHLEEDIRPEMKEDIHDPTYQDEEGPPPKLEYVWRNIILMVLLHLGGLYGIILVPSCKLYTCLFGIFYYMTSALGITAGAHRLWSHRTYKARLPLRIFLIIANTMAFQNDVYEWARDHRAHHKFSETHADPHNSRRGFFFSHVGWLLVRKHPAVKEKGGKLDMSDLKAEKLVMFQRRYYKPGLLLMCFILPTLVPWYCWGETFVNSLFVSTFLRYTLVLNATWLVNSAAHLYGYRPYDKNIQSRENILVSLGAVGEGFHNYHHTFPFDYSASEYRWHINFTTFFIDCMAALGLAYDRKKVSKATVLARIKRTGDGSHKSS
The data set can be described thus: Inhibition of SCD1 in ICR mouse liver microsome using [9,10 3H]- stearoyl-Coenzyme A substrate assessed as decreased production of tritiated water after 20 min by scintillation counting analysis.

Data set [14] can be described thus: Protein binding in plasma (unknown origin). As to conditions: read-out: PPB (converted). Format: ADME, cell-free.
Data set [15] has as its target CYP2D6 (Homo sapiens, UniProt P10635). The data set can be described thus: Inhibition of CYP2D6 (unknown origin) at 10 uM. Format: ADME.
Data set [16] deals with CYP2C19 (Homo sapiens, UniProt P33261). The data set can be described thus: Inhibition of CYP2C19 (unknown origin) at 10 uM. Format: ADME.
Data set [17] deals with CYP2C9 (Homo sapiens, UniProt P11712). The data set can be described thus: Inhibition of CYP2C9 (unknown origin) at 10 uM. Format: ADME.
The target in data set [18] is CYP3A4 (Homo sapiens, UniProt P08684). The data set can be described thus: Inhibition of CYP3A4 (unknown origin) at 10 uM. Format: ADME.

Activity calls are given as the source filed them. No cut-off for these calls is given here. Where only a bound is given, the exact number is not on record here.

Chain of CYP2D6 (P10635 whole entry): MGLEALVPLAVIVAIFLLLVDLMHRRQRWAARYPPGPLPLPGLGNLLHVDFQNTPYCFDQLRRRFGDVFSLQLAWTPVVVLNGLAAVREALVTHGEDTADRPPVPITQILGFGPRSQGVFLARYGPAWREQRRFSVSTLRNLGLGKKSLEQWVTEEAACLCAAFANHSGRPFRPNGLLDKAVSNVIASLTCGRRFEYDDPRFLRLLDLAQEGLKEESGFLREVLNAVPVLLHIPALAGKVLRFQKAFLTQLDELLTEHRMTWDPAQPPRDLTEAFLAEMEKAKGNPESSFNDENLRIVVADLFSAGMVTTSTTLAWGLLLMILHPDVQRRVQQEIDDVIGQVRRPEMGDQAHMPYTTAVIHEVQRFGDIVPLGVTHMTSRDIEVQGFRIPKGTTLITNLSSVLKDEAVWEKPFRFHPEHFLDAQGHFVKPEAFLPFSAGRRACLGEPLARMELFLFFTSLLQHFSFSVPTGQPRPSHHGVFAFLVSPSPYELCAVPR
Chain of CYP2C9 (P11712 whole entry): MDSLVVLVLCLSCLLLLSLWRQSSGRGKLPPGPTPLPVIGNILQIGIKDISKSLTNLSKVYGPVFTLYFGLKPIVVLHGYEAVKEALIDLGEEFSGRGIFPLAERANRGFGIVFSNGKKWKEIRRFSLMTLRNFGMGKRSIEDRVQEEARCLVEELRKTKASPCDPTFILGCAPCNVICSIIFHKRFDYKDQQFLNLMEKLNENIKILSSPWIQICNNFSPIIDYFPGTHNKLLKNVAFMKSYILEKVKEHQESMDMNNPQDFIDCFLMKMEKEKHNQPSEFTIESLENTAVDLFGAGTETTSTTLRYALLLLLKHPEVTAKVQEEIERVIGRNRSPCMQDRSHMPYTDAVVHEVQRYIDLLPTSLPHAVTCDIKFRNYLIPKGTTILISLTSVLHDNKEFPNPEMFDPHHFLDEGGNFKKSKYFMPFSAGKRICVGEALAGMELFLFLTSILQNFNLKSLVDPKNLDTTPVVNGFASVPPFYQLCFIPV
Chain of CYP2C19 (P33261 whole entry): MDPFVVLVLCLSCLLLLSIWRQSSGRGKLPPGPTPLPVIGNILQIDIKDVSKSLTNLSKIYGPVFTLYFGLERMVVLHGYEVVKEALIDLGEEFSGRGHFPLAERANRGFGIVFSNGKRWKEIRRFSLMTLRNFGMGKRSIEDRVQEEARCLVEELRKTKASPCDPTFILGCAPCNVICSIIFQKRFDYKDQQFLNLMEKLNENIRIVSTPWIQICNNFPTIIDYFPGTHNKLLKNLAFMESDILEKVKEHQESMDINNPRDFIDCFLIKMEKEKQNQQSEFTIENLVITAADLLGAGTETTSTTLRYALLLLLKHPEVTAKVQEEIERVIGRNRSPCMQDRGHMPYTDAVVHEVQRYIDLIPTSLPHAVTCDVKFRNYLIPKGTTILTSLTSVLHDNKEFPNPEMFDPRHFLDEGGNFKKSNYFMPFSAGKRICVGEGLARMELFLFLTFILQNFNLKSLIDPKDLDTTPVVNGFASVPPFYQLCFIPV
Chain of Acyl-CoA 6-desaturase (Rattus norvegicus) (Q9Z122 whole entry, looked up): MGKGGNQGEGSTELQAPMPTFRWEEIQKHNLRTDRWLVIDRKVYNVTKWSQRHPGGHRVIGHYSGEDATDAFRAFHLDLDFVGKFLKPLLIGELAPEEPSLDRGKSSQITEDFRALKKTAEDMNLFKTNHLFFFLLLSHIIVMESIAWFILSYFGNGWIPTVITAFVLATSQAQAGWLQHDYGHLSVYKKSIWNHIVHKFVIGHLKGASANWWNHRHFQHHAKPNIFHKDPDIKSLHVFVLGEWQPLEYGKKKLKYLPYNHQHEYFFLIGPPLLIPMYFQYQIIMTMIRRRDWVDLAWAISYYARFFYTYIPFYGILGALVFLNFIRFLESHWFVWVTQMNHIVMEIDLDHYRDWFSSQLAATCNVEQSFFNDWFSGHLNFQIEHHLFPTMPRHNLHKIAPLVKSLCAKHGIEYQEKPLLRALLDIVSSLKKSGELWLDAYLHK
Chain of Acyl-CoA (8-3)-desaturase (Rattus norvegicus) (Q920R3 whole entry, looked up): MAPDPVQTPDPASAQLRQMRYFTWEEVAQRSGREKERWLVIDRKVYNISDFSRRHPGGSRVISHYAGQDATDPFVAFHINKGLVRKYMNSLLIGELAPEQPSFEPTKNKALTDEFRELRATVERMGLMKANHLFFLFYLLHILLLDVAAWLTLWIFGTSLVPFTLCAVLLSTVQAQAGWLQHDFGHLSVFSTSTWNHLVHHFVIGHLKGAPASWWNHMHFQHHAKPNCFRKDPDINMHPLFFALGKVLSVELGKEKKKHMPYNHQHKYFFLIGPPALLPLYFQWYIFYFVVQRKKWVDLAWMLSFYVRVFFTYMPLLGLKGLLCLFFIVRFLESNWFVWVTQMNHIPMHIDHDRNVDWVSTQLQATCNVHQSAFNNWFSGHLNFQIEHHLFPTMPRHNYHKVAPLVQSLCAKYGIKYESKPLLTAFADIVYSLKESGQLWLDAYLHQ
Chain of CYP3A4 (P08684 whole entry): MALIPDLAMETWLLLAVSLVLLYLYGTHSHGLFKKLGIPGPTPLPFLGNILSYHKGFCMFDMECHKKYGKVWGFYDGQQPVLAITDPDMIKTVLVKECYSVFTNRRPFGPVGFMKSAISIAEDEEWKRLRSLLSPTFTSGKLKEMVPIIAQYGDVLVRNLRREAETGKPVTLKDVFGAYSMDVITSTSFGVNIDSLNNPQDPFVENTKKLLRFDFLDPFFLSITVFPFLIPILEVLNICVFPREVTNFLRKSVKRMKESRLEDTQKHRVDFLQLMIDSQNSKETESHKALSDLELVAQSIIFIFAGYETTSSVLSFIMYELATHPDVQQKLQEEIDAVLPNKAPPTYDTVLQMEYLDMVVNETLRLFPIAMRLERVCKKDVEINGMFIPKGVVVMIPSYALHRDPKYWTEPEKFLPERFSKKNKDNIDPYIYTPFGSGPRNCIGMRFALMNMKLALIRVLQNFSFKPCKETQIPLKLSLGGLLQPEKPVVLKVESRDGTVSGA

Regarding `O=C(NCCC1CC1)c1ccc(N2CCN(C(=O)c3ccccc3C(F)(F)F)CC2)nn1`, the inhibition entry in data set [1] and in data set [12] was “inactive” throughout. Moreover, in [2], the bioavailability came to 46%. In data set [3], the concentration peaked (Cmax) at 900 nM. Also, in data set [4], the Tmax came to 1 h. Further, in [5], the clearance is 31.7 mL/min/kg. Besides, the Vd in [6] worked out at 2.2 L/kg. This compound showed a half-life in data set [7] of 1 h. This compound returned an inhibition in vivo at 15 mg/kg in [8] of more than 60%. In addition, in data set [9], the Papp B→A was 22 ×10⁻⁶ cm/s. For the same compound, the remaining at 0.5 h in [10] was 76%. Further, the apical-to-basolateral permeability (Papp A→B) in [11] was determined as 24 ×10⁻⁶ cm/s. Besides, the 50% inhibitory concentration (IC50) in data set [13] came to 25 nM.

In the case of `CC(C)CCNC(=O)c1ccc(N2CCN(C(=O)c3ccccc3C(F)(F)F)CC2)nn1`, in [8], the inhibition in vivo at 15 mg/kg was found to be 40%. The remaining at 0.5 h in data set [10] was found to be 57%. In addition, in data set [14], the fraction unbound was 0.22. In addition, the apparent permeability from apical to basolateral (Papp A→B) in [11] amounted to 25 ×10⁻⁶ cm/s. For the same compound, the inhibition at 10 µM in data set [15], in data set [16], in data set [17] and in [18] was less than 50% each time. In data set [13], the IC50 was found to be 26 nM.

Values taken from ChEMBL document CHEMBL2311383, “Discovery of piperazin-1-ylpyridazine-based potent and selective stearoyl-CoA desaturase-1 inhibitors for the treatment of obesity and metabolic syndrome” (J Med Chem, 2013).
